Data on 10 compounds can be found in ChEMBL document CHEMBL1155875, “Optimization of the central heterocycle of alpha-ketoheterocycle inhibitors of fatty acid amide hydrolase” (J Med Chem, 2008).

Test [1] concerns the target T1, Fatty-acid amide hydrolase 1 (Rattus norvegicus, UniProt P97612).
T1 sequence (P97612 whole entry): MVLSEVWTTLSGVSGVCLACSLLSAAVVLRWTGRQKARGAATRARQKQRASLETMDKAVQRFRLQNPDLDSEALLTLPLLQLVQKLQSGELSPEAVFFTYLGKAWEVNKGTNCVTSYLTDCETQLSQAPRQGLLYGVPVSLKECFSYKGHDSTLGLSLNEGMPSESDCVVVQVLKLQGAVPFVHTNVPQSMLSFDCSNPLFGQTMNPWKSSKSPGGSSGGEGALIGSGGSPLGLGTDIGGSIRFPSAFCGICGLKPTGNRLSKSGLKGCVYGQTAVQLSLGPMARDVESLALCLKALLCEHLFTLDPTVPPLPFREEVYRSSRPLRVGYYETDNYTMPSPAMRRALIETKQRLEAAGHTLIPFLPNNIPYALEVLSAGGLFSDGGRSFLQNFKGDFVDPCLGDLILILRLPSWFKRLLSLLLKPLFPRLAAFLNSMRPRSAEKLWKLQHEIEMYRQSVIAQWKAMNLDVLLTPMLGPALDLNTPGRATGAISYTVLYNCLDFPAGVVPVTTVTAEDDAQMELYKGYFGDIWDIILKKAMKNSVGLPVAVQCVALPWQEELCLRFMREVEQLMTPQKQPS
Briefly: Inhibition of rat FAAH expressed in Escherichia coli.

Test [2] addresses T2, Neutral cholesterol ester hydrolase 1 (Homo sapiens, UniProt Q6PIU2).
T2 sequence (Q6PIU2 whole entry): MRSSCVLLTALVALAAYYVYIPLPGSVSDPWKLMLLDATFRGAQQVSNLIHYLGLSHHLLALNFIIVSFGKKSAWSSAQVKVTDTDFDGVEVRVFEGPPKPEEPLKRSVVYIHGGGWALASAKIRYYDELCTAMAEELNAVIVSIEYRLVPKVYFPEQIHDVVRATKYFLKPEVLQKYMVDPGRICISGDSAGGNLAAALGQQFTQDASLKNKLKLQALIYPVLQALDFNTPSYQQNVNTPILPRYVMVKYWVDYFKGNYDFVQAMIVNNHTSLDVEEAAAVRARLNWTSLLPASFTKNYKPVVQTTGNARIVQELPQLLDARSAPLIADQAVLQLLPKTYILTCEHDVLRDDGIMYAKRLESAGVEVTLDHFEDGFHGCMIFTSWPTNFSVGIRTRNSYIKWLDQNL
Description: Inhibition of KIAA1363 hydrolase.

Test [3] addresses T1, Fatty-acid amide hydrolase 1. Briefly: Inhibition of rat FAAH expressed in Escherichia coli at pH 9.0.
Test [4] in a line: Selectivity ratio of IC50 for TGH over IC50 for rat FAAH expressed in Escherichia coli.
The target of a further test is T3, Liver carboxylesterase 1 (Homo sapiens, UniProt P23141).
T3 sequence (P23141 whole entry): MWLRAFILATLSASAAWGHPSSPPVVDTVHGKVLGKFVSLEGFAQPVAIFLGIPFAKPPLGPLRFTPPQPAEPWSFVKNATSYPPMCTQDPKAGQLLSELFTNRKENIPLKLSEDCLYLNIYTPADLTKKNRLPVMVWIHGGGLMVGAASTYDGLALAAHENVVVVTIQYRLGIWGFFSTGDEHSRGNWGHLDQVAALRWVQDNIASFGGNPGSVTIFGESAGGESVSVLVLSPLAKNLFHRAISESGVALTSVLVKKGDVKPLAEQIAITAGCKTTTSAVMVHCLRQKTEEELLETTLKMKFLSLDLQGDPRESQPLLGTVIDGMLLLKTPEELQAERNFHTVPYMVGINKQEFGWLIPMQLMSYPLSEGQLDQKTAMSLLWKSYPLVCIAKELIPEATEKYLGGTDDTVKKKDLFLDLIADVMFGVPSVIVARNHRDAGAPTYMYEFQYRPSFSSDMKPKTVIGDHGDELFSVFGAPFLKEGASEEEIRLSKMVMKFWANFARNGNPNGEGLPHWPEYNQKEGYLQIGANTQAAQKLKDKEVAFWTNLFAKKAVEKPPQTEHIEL
Description: Inhibition of TGH. Put shortly:
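Measured in a proteome-wide selectivity screen that globally profiles mammalian serine hydrolases, with TGH among the enzymes detected. Values are reported as IC50 from this screen rather than as Ki from substrate hydrolysis assays.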

In the case of `N#Cc1cccc(-c2ccc(C(=O)CCCCCCc3ccccc3)nn2)n1`, the IC50 (in general, the concentration that gives 50% inhibition) is 13000 nM in test [1], more than 100000 nM in test [2] and 12000 nM on Liver carboxylesterase 1. Also, the Ki (commonly a dissociation constant, usually derived from enzyme kinetics or from competition with a known ligand) in test [3] was determined as 390 nM. The Ratio IC50 in test [4] stood at 1.

Regarding `O=C(CCCCCCc1ccccc1)c1noc(-c2ccccn2)n1`, the IC50 in test [1] is 7 nM; in test [2], more than 100000 nM; against Liver carboxylesterase 1, 400 nM. This compound also came in with a Ki in test [1] of 1.1 nM. Moreover, the Ratio IC50 in test [4] turned out to be 60.

As for `COC(=O)c1nc(C(=O)CCCCCCc2ccccc2)no1`, the IC50 is 10 nM in test [1], more than 100000 nM in test [2] and 200 nM against Liver carboxylesterase 1. In test [3], this compound showed a Ki of 7 nM. Moreover, the Ratio IC50 in test [4] stood at 20.

On to `O=C(CCCCCCc1ccccc1)c1nncs1`, for which the IC50 is 300 nM in test [1], more than 100000 nM in test [2] and 100 nM against Liver carboxylesterase 1. The Ratio IC50 in test [4] came to 1.

Take `O=C(CCCCCCc1ccccc1)c1ncc(-c2cccs2)o1`: the IC50 was 55 nM in test [1], more than 100000 nM in test [2] and 200 nM at Liver carboxylesterase 1. In test [4], the Ratio IC50 was determined as 0.008.

As for `COC(=O)c1cccc(-c2ccc(C(=O)CCCCCCc3ccccc3)nn2)n1`, the IC50 in test [1] is 10000 nM; in test [2], more than 100000 nM; at Liver carboxylesterase 1, more than 100000 nM. Also, the Ratio IC50 in test [4] is more than 10.

With `COC(=O)c1cccc(-c2noc(C(=O)CCCCCCc3ccccc3)n2)n1`, the IC50 was found to be 3 nM in test [1], 40000 nM in test [2] and 150 nM on Liver carboxylesterase 1. Moreover, the Ratio IC50 in test [4] turned out to be 50.

Take `O=C(CCCCCCc1ccccc1)c1nnn[nH]1`: the figures for the IC50 (in test [1]; in test [2]; against Liver carboxylesterase 1) were 600 nM, 60000 nM and 80 nM, respectively. The same compound came in with a Ki in test [3] of more than 1000 nM. Besides, the Ratio IC50 in test [4] is 0.13.

In the case of `O=C(CCCCCCc1ccccc1)c1ncon1`, the IC50 was 500 nM in test [1], more than 100000 nM in test [2] and 10 nM on Liver carboxylesterase 1. Besides, the Ratio IC50 in test [4] was found to be 0.02.

Take `O=C(CCCCCCc1ccccc1)c1nnc(-c2ccco2)o1`: the IC50 in test [1] is 1 nM; in test [2] it was more than 100000 nM; against Liver carboxylesterase 1 it was 80 nM. The Ratio IC50 in test [4] worked out at 80.
